What was measured:
[1] = biological target: T1, Adenosine receptor A1 (Bos taurus) (UniProt P28190); assay: Percent inhibition of specific [3H]CHA binding on Adenosine A1 receptor in bovine cortical membranes at 10 uM concentration; type: cell membranes
T1 sequence (whole entry): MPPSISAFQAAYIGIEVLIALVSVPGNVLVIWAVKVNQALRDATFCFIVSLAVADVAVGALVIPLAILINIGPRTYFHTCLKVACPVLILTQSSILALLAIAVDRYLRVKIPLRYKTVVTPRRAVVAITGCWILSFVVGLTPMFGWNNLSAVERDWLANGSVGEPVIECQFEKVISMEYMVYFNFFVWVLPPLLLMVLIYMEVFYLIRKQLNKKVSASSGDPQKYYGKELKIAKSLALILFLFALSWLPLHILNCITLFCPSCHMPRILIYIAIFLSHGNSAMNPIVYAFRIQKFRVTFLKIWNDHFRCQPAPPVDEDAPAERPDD

[2] = test system: Adenosine receptor A2a (Bos taurus); assay: Percent inhibition of specific [3H]-CGS-21,680 binding to adenosine A2A receptors in bovine striatal membranes at 10 uM concentration
Adenosine receptor A1 [3] = biological target: T2, Adenosine receptor A1 (Rattus norvegicus, UniProt P25099); assay: Binding affinity against rat Adenosine A1 receptor
T2 sequence (P25099 whole entry): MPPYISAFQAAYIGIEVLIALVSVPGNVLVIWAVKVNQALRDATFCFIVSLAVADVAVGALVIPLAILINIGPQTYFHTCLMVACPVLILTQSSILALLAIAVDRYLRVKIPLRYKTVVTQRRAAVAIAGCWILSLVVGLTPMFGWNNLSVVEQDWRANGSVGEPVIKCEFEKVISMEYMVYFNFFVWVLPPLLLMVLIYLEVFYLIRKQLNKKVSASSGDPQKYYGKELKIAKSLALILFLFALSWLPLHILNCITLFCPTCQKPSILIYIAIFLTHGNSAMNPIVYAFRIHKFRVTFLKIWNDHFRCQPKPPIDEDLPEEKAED

Adenosine receptor A1 [4] = biological target: T3, Adenosine receptor A1 (Bos taurus, UniProt P28190); assay: Displacement of [3H]DPCPX from Adenosine A1 receptor of bovine cortical membranes without GTP
T3 sequence (P28190 whole entry): T1 sequence (whole entry)
Method in brief: (§1)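 [3H]DPCPX displacement from bovine cortical membranes, method of Pirovano et al., run with and without 1 mM GTP. Values from three separate experiments, mean ± SEM.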

Adenosine receptor A1 [5] = biological target: T3, Adenosine receptor A1; assay: Displacement of [3H]DPCPX from Adenosine A1 receptor of bovine cortical membranes with 1 mM GTP; method in brief: as §1
[6] = Compound was evaluated for the inhibition of Adenylate cyclase activity; type: functional
Adenosine receptor A1 [7] = biological target: T3, Adenosine receptor A1; assay: Binding affinity at bovine Adenosine A1 receptor.
Adenosine receptor A1 [8] = biological target: T3, Adenosine receptor A1; assay: Binding affinity to Adenosine A1 receptor in bovine cortical membranes by [3H]N6-cyclohexyl adenosine displacement.; type: cell membranes

| SMILES | inhibition [1] [%] | inhibition [2] [%] | Ki (Adenosine receptor A1 [7]) [nM] | also measured |
| --- | --- | --- | --- | --- |
| CCOCCNc1c(C(=O)OCC)cnc2c1cnn2/C=C/c1ccccc1 | 51 | 0 | – | – |
| CCOC(=O)c1cnc2c(cnn2/C=C/c2ccccc2)c1N1CCOCC1 | 40 | 0 | – | – |
| CCOC(=O)c1cnc2c(cnn2CC(Cl)c2ccccc2)c1NCCc1ccccc1 (stereo not given) | – | – | – | Ki (Adenosine receptor A1 [3]): 73 nM; Ki (Adenosine receptor A1 [4]): 69.7 nM; Ki (Adenosine receptor A1 [5]): 56 nM; IC50 [6]: 52.2 nM |
| CCOC(=O)c1cnc2c(cnn2/C=C/c2ccccc2)c1NC1CCCCC1 | 21 | 0 | – | – |
| Nc1nc2ccc(Cl)cc2n2nc(-c3ccccc3F)nc12 | – | – | 13 | – |
| CCOC(=O)c1cnc2c(cnn2CC(Cl)COc2ccccc2)c1N1CCOCC1 (stereo not given) | 40 | 0 | – | – |
| CCCNc1c(C(=O)OCC)cnc2c1cnn2/C=C/c1ccccc1 | 40 | 0 | – | – |
| CCCCNc1c(C(=O)OCC)cnc2c1cnn2/C=C/c1ccccc1 | 60 | 0 | – | – |
| CCOC(=O)c1cnc2c(cnn2CC(Cl)c2ccccc2)c1NCc1ccccc1 (stereo not given) | – | 0 | – | – |
| c1ccc(-c2nc3c(NC4CCCC4)[nH]c4ccccc4c-3n2)cc1 | – | – | 10 | – |
| CCOC(=O)c1cnc2c(cnn2CC(Cl)COc2ccccc2)c1N1CCCC1 (stereo not given) | 33 | 15 | – | – |
| Cc1nn(C)c2c(=O)[nH]c(-c3ccc(Cl)cc3N)nc12 | – | – | 176 | – |
| CCOC(=O)c1cnc2c(cnn2CC(Cl)c2ccccc2)c1NC1CCCCC1 (stereo not given) | – | 0 | – | Ki (Adenosine receptor A1 [8]): 1490 nM |
| CCOC(=O)c1cnc2c(cnn2/C=C/c2ccccc2)c1NCc1ccccc1 | 39 | 2 | – | – |
| CCCCNc1c(C(=O)OCC)cnc2c1cnn2CC(Cl)COc1ccccc1 (stereo not given) | – | 23 | – | Ki (Adenosine receptor A1 [8]): 1220 nM |
| O=C(O)CCCn1nc(-c2c(-c3ccccc3)nn3ccccc23)ccc1=O | – | – | 6.6 | – |
| CCOC(=O)c1cnc2c(cnn2/C=C/c2ccccc2)c1NCCc1ccccc1 | 58 | 2 | – | – |
| CCOC(=O)c1cnc2c(cnn2/C=C/c2ccccc2)c1N1CCCC1 | 39 | 0 | – | – |

| SMILES | inhibition [1] [%] | inhibition [2] [%] | Ki (Adenosine receptor A1 [7]) [nM] | also measured |
| --- | --- | --- | --- | --- |
| COc1ccc(-c2nc(N)c3c(C)c(C)n(C(C)c4ccccc4)c3n2)cc1 (stereo not given) | – | – | 101 | – |
| Nc1nc(-c2ccncc2)nc2c1c1c(n2-c2ccccc2)CCCC1 | – | – | 600 | – |
| Cc1cnc2c(NC3CCCC3)nc3ccccc3n12 | – | – | 7.9 | – |
| FC(F)(F)c1nnc2c(NC3CCCC3)nc3ccccc3n12 | – | – | 7.3 | – |
| CCOC(=O)c1cnc2c(cnn2CC(Cl)c2ccccc2)c1N1CCCCC1 (stereo not given) | 41 | 23 | – | – |
| CCOCCNc1c(C(=O)OCC)cnc2c1cnn2CC(Cl)COc1ccccc1 (stereo not given) | – | – | – | Ki (Adenosine receptor A1 [8]): 2690 nM |
| CCOC(=O)c1cnc2c(cnn2CC(Cl)COc2ccccc2)c1NC1CC1 (stereo not given) | – | 34 | – | Ki (Adenosine receptor A1 [8]): 1050 nM |
| CN1C=NC2C(NC3CCCC3)=NC=NC21 (stereo not given) | – | – | 540 | – |
| CCOC(=O)c1cnc2c(cnn2CC(Cl)COc2ccccc2)c1NCCc1ccccc1 (stereo not given) | – | 5 | – | Ki (Adenosine receptor A1 [8]): 456 nM |
| CCOC(=O)c1cnc2c(cnn2CC(Cl)COc2ccccc2)c1NC1CCCCC1 (stereo not given) | – | 1 | – | Ki (Adenosine receptor A1 [8]): 3710 nM |
| CCOC(=O)c1cnc2c(cnn2CC(Cl)c2ccccc2)c1N1CCOCC1 (stereo not given) | – | 0 | – | – |
| CCCn1c(=O)c2[nH]c(C3CCC(=O)C3)nc2n(CCC)c1=O (stereo not given) | – | – | 15 | – |
| CCOC(=O)c1cnc2c(cnn2CC(Cl)c2ccccc2)c1N1CCCC1 (stereo not given) | – | – | – | Ki (Adenosine receptor A1 [3]): 140 nM; Ki (Adenosine receptor A1 [4]): 103 nM; Ki (Adenosine receptor A1 [5]): 90 nM; IC50 [6]: 154 nM |
| C[C@H](c1ccccc1)n1c2ccccc2c2c(N)nc(-c3ccccc3)nc21 | – | – | 2.6 | – |
| CCOC(=O)c1cnc2c(cnn2/C=C/c2ccccc2)c1NC1CC1 | 67 | 0 | – | – |
| CCCSc1nc(SC(CC)C(N)=O)nc2c1ncn2-c1ccccc1 (stereo not given) | – | – | 29.5 | – |
| CCOC(=O)c1cnc2c(cnn2CC(Cl)COc2ccccc2)c1NCc1ccccc1 (stereo not given) | 36 | 12 | – | – |
| O=C(/C=C/C1=CC=CN2N=C(c3ccccc3)CC12)N1CCCC[C@H]1CCO (stereo not given in full) | – | – | 0.49 | – |
